Data on one compound can be found in ChEMBL document CHEMBL1687827, “Profiling the Aspergillus fumigatus proteome in response to caspofungin” (2011).

The subject of assay [1] is Aspergillus fumigatus. The assay can be described thus: Induction of change in 60S ribosomal protein L27e protein level in iTRAQ-118 labelled cell wall fraction of drug-susceptible Aspergillus fumigatus KU80 delta-akuB at 0.12 ug/ml after 24 hrs in YPD medium by MS (MS/MS) analysis relative to control. The format is functional. In a few lines:
(§1)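 Conidia at 1 × 10⁵/ml grown shaking at 37°C in YPD with or without 0.12 μg/ml caspofungin; mycelia filtered at 24 or 48 h. Secreted fraction taken from the filtrate; cell wall/plasma membrane pellet recovered after French-press lysis and a 5,000 × g spin. Proteins trypsin-digested and iTRAQ-labelled, drug vs no-drug channels at each time, then 2D LC-MS/MS. Protein ratio is the median of ratios from uniquely assigned peptides after median normalization.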

Assay [2] deals with Aspergillus fumigatus. The assay can be described thus: Induction of change in 4-hydroxyphenylpyruvate dioxygenase, putative protein level in iTRAQ-116 labelled secreted fraction of drug-susceptible Aspergillus fumigatus KU80 delta-akuB at 0.12 ug/ml after 48 hrs in YPD medium by MS (MS/MS) analysis relative to control. It is filed as functional. Put shortly: as §1
The test system of assay [3] is Aspergillus fumigatus. The assay can be described thus: Induction of change in cytosolic small ribosomal subunit S15, putative protein level in iTRAQ114 labelled secreted fraction of drug-susceptible Aspergillus fumigatus KU80 delta-akuB at 0.12 ug/ml after 24 hrs in YPD medium by MS (MS/MS) analysis relative to control. The format is functional. In a few lines: as §1

The test system of assay [4] is Aspergillus fumigatus. The assay can be described thus: Induction of change in hypothetical gene locus AFUA_6G02310 expression in drug-susceptible Aspergillus fumigatus KU80 delta-akuB at 0.12 ug/ml after 24 hrs in YPD medium by microarray analysis relative to control. The format is functional. In a few lines:
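Mycelia grown in YPD ± 0.12 μg/ml caspofungin (1 × 10⁵ conidia/ml, 37°C, shaking) and harvested at 24 or 48 h. Total RNA extracted, DNase-treated and quality-checked; 2 μg labelled per TIGR SOP M007 and hybridized to whole-genome arrays. Three independent experiments with dye flip (6 replicates); drug vs untreated fold change.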

Assay [5] has as its system Aspergillus fumigatus. The assay can be described thus: Induction of change in Ribosomal L28e protein family protein level in iTRAQ114 labelled secreted fraction of drug-susceptible Aspergillus fumigatus KU80 delta-akuB at 0.12 ug/ml after 24 hrs in YPD medium by MS (MS/MS) analysis relative to control. It is filed as functional. Put shortly:
as §1

Assay [6] concerns Aspergillus fumigatus. The assay can be described thus: Induction of change in citrate synthase, eukaryotic protein level in iTRAQ-116 labelled secreted fraction of drug-susceptible Aspergillus fumigatus KU80 delta-akuB at 0.12 ug/ml after 48 hrs in YPD medium by MS (MS/MS) analysis relative to control. It is filed as functional. Put shortly:
as §1

The subject of assay [7] is Aspergillus fumigatus. The assay can be described thus: Induction of change in ribosomal protein L27a protein level in iTRAQ114 labelled cell wall fraction of drug-susceptible Aspergillus fumigatus KU80 delta-akuB at 0.12 ug/ml after 24 hrs in YPD medium by MS (MS/MS) analysis relative to control. The format is functional.
The test system of assay [8] is Aspergillus fumigatus. The assay can be described thus: Induction of change in Mitochondrial hypoxia-responsive domain protein level in iTRAQ-116 labelled cell wall fraction of drug-resistant Aspergillus fumigatus EMFR-S678P at 0.12 ug/ml after 24 hrs in YPD medium by MS (MS/MS) analysis relative to control. It is filed as functional, organism-based. In a few lines: (§2)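 Conidia at 1 × 10⁵/ml were grown at 37°C, shaking at 225 rpm, in YPD with or without 0.12 μg/ml caspofungin for 24 or 48 h. The culture filtrate was kept as the secreted fraction. Mycelia were lysed by French press in HEPES/glycerol/EDTA/PMSF/DTT buffer, and the 5,000 × g pellet was washed to give CW/PM. Proteins were reduced, alkylated and trypsin-digested at 37°C overnight, then iTRAQ-labelled and run by 2D LC-MS/MS. Ratios are the median of unique-peptide ratios, median-normalized, versus the no-drug control.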

For assay [9], the system named is Aspergillus fumigatus. The assay can be described thus: Induction of change in 40S ribosomal protein S3Ae protein level in iTRAQ114 labelled cell wall fraction of drug-resistant Aspergillus fumigatus EMFR-S678P at 0.12 ug/ml after 24 hrs in YPD medium by MS (MS/MS) analysis relative to control. The format is functional. Put shortly:
as §2

Assay [10] has as its system Aspergillus fumigatus. The assay can be described thus: Induction of change in ATP citrate lyase, subunit 1, putative protein level in iTRAQ114 labelled secreted fraction of drug-resistant Aspergillus fumigatus EMFR-S678P at 0.12 ug/ml after 24 hrs in YPD medium by MS (MS/MS) analysis relative to control. The format is functional. Put shortly: as §2
In assay [11] the test system is Aspergillus fumigatus. The assay can be described thus: Induction of change in ThiJ/PfpI family protein level in iTRAQ-118 labelled cell wall fraction of drug-resistant Aspergillus fumigatus EMFR-S678P at 0.12 ug/ml after 24 hrs in YPD medium by MS (MS/MS) analysis relative to control. It is filed as functional. In a few lines: as §2
For assay [12], the system named is Aspergillus fumigatus. The assay can be described thus: Induction of change in SUN domain protein (Uth1), putative protein level in iTRAQ-118 labelled cell wall fraction of drug-resistant Aspergillus fumigatus EMFR-S678P at 0.12 ug/ml after 24 hrs in YPD medium by MS (MS/MS) analysis relative to control. It is filed as functional. In a few lines:
as §2

The subject of assay [13] is Aspergillus fumigatus. The assay can be described thus: Induction of change in transcriptional repressor TupA/RocA, putative protein level in iTRAQ-118 labelled cell wall fraction of drug-resistant Aspergillus fumigatus EMFR-S678P at 0.12 ug/ml after 24 hrs in YPD medium by MS (MS/MS) analysis relative to control. The format is functional. Put shortly: as §2
Assay [14] relates to Aspergillus fumigatus. The assay can be described thus: Induction of change in nascent polypeptide-associated complex (NAC) subunit, putative protein level in iTRAQ-116 labelled secreted fraction of drug-resistant Aspergillus fumigatus EMFR-S678P at 0.12 ug/ml after 48 hrs in YPD medium by MS (MS/MS) analysis relative to control. It is filed as functional, organism-based. Put shortly: as §2

Assay [15] deals with Aspergillus fumigatus. The assay can be described thus: Induction of change in Class III chitinase ChiA1 protein level in iTRAQ114 labelled cell wall fraction of drug-susceptible Aspergillus fumigatus KU80 delta-akuB at 0.12 ug/ml after 24 hrs in YPD medium by MS (MS/MS) analysis relative to control. The format is functional. Put shortly: as §2
Assay [16] concerns Aspergillus fumigatus. The assay can be described thus: Induction of change in Ribosomal protein S13p/S18e protein level in iTRAQ114 labelled cell wall fraction of drug-susceptible Aspergillus fumigatus KU80 delta-akuB at 0.12 ug/ml after 24 hrs in YPD medium by MS (MS/MS) analysis relative to control. The format is functional. In a few lines:
as §1

Assay [17] has as its system Aspergillus fumigatus. The assay can be described thus: Induction of change in thioredoxin TrxA protein level in iTRAQ-118 labelled cell wall fraction of drug-susceptible Aspergillus fumigatus KU80 delta-akuB at 0.12 ug/ml after 24 hrs in YPD medium by MS (MS/MS) analysis relative to control. The format is functional. In a few lines: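 Conidia (1 × 10⁵/ml) grown in YPD, 37°C, 225 rpm, ± 0.12 μg/ml caspofungin; filtrate taken as secreted fraction, French-press lysate 5,000 × g pellet as cell wall/plasma membrane. Trypsin digests 8-plex iTRAQ-labelled (drug-free channels as references), pooled, 2D-chromatography, MS/MS. Median-normalized; protein ratio = median of unique-peptide ratios, log2 normalized.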

The test system of assay [18] is Aspergillus fumigatus. The assay can be described thus: Induction of change in BYS1 domain protein, putative protein level in iTRAQ-121 labelled cell wall fraction of drug-susceptible Aspergillus fumigatus KU80 delta-akuB at 0.12 ug/ml after 48 hrs in YPD medium by MS (MS/MS) analysis relative to control.

Molecules are shown by their SMILES. Calls of active or inactive are those of the source. The rule behind the calls is not given here.

As to `CC[C@H](C)C[C@H](C)CCCCCCCCC(=O)N[C@H]1C[C@@H](O)[C@@H](NCCN)NC(=O)[C@@H]2[C@@H](O)CCN2C(=O)[C@H]([C@H](O)CCN)NC(=O)[C@H]([C@H](O)[C@@H](O)c2ccc(O)cc2)NC(=O)[C@@H]2C[C@@H](O)CN2C(=O)[C@H]([C@@H](C)O)NC1=O` [CASPOFUNGIN], the “fold change (FC)” value is reported as 2.6 in assay [1]; greater than -16 in assay [2]; -1 in [3]; 3.8 in assay [4]; -1.6 in [5]; -1.6 in assay [6]. Further, the “fold change (FC)” value was 1.9 in [7]; 1.07 in assay [9]; -1.07 in [10]; 1.23 in assay [11]; 1.07 in [12]; 1.32 in assay [13]. Besides, the “fold change (FC)” value in assay [15] is on record as -12.1; in [16], 2.3; in [17] it was -3.2; in assay [18] it was -2.5. The result in [8] and in assay [14] was inactive.
